Test results from the EternaBench riboswitch data.

Test system: MS2 coat protein
Experiment: apparent Kd, MS2 coat protein; higher = weaker binding; RNA-MaP array; FMN 200 µM where present
Procedure, shortened: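 Stalled E. coli RNA polymerase transcribed the designs on Illumina sequencing-chip clusters. SNAP-549-labelled MS2 coat protein was titrated from 0.7 or 1.5 nM, doubling to 3 µM, without and then with constant ligand, in 100 mM Tris-HCl pH 7.5, 80 mM KCl, 4 mM MgCl2, BSA, DTT, yeast tRNA and Tween-20. Per-cluster binding curves were fitted to green signal normalised to red-channel RNA signal and control-cluster median Fmax. The apparent Kd is the median of the filtered fits.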

[1] = designed as: OFF switch for flavin mononucleotide, no ligand
[2] = ligand present: flavin mononucleotide, designed as: OFF switch for flavin mononucleotide
[3] = designed as: ON switch for flavin mononucleotide, no ligand
[4] = ligand present: flavin mononucleotide, designed as: ON switch for flavin mononucleotide

Sequence	apparent Kd [1]	apparent Kd [2]	apparent Kd [3]	apparent Kd [4]
UUGCGGUCAGGAUAUGCAUGGCGGGACUUGCGUCGUGGCGUGGAGAAGGGACAUGAGGAUCACCCAUGUGGAGC	54.5 nM	59.9 nM		
GCAGACGUAGUGAGGAUAUGCUCUACCUCGGUAGAGCAGAAGGCACAUGAGGAUCACCCAUGUGAUUUCUCUGC	37.2 nM	421 nM		
UGUCGGAGCAGAGGAUAUUACAUGAGGAUCACCCAUGUAUGAACCAAUAGCUGGAAACAGCAAUGUAAGAAGGCUGCACCGACA	12.6 nM	178 nM		
GGAGCUCAUCAAUACAUGAGGAUCACCCAUGUCGAAUGAUAUGAGGAUAUGCAUCGGAAAACGAUGUAGAAGGCAUAGAGCUCC			15.3 nM	6.63 nM
UGCACCAACGAGAAGGCACAGAUCCAGCUCUUGACAUGAGGAUCACCCAUGUGAGGAUAUCGUAGGUGCGAUUUGGGACAAUCU	11 nM	91.8 nM		
UGAUAAUACGUCAGGAUAUGCGUCAUAGAGAAGUGGUAGAAGGGACAUGAGGAUCACCCAUGUUUUGGGUUAUA	132 nM	93.5 nM		
GUAUCUUAUGUGAGGAUAUAUUAUGUCUUGGUGUAGUAGAAGGCACAUGAGGAUCACCCAUGUCCUAUUGGUCU	40.9 nM	116 nM		
ACGGCAAUCGAAGGAUAUGGUUACAUGAGGAUCACCCAUGUCUAGGGUCUAAUUAGGUAUAACUACCAGAAGGUCGAAGGCCUA	67.6 nM	72.5 nM		
CCAGACGUAGGAUAUACAUUUGGGUAAUCCCGCGGAAAGAUACAUGAGGAUCACCCAUGUAGAAGGGCGGUAAA	31.1 nM	21.1 nM		
CUUUUGUGAGGAUAUCAGUAGUAGAACAAUAGUACUACUACUGAGAAGGCACAUGAGGAUCACCCAUGUUCUUC	33.5 nM	118 nM		
UUCUAGCUCACAGGAUAUGGGUAUCGACGAUGCCCAGAAGGGUGAUUUGGCACAUGAGGAUCACCCAUGUGGGCGCUUGAAUAU			45 nM	98 nM
UAAUAAUAAUAAUAAUGCUGACAUACAUGAGGAUCACCCAUGUAGGAUAUCGUCAGGAAUACUGACGAGAAGGACAUAGUCAGC	15.4 nM	17.4 nM		
GCCGAGUGAGGAUAUAGCCAGGUUCGAUAAGGUCGAAUCGGCUAGAAGGCACAUGAGGAUCACCCAUGUGGGUA	225 nM	449 nM		
UAUUAGUAAGGAUAUGAGACGUAGGACGCAAGUCCUACGUCUCAGAAGGUACAUGAGGAUCACCCAUGUUUAUU	18.1 nM	24.4 nM		
GAGUGACAUGAGGAUCACCCAUGUGAGGAUAUCGGACGGACCUAGUUAACUUCCGCCGCGAGAAGGCACAUCGG	98.7 nM	33.8 nM		
GCACAUGAUACAGGAUAUGUUUUGGAUUUUAUAUGCAGUUAUUUUAUUUUGACAGAAGGGUAUACAUGAGGAUCACCCAUGUGC	76.3 nM	48.1 nM		
GUUAAACAUGAGGAUCACCCAUGUAAGGAUAUGCUGCGGUCGAGAUGAAGUGAAUGCAGCAGAAGGUACAAUUG	116 nM	99.9 nM		
UAUGUGUCAGGAUAUUAGUAGUAAAUAAAUAAAAUUAUUACUGAGAAGGGACAUGAGGAUCACCCAUGUGCCUC	32.8 nM	354 nM		
GGAUCGAAUGUCAGGAUAUGCUGGUCCUUGGAUCAGCAGAAGGGACAUGAGGAUCACCCAUGUGACGACGGUCC	64.7 nM	503 nM		
ACGGCUGUCAGAGGAUAUGGUUACAUGAGGAUCACCCAUGUCAAGGGUCUAACUAAGUAUAGCUACUAGAAGGCUGAUGGCCGA	158 nM	107 nM		
CCACGUCACAUUUACAUGAGGAUCACCCAUGUCGAAAGACAUGAGGAUAUGCAUCCUAAUUGGAUGCAGAAGGCAUGGACGUGG			276 nM	274 nM
AGAAUGGGCGAGAAGGGAGUACAUGAGGAUCACCCAUGUGGUUCAUGGUGCUCAGGAUAUCGAUAGACCAAGGAGAGCCUUUGG	21.9 nM	185 nM		
GUGAUACAUGAGGAUCACCCAUGUCACCUCACACGAGGAUAUCUGUGCAGUACUCAGUACGGAGAAGGCGUGGAAA			96.7 nM	26.4 nM
